{"data": "Measurements gathered from unrelated publications", "note": "Lines come from different studies, so protocols differ."}
{"Structure (SMILES)": "CCCCCCCCCCCCN1CCN(CC(O)(Cn2cncn2)c2ccc(F)cc2F)CC1 (centres unmarked)", "target or system": "Lodderomyces parapsilosis", "test": "microbial growth, broth dilution", "system": "ATCC22019", "setting": "48 h", "endpoint": "MIC", "value": "0.015 µg/mL"}
{"Structure (SMILES)": "Clc1ccc(-c2nc3ccccc3[nH]2)cc1", "target or system": "Aspergillus niger", "test": "microbial growth", "system": "ATCC16404", "endpoint": "MIC", "value": "256 µg/mL"}
{"Structure (SMILES)": "N#CC(C(=O)Nc1cccc(C(F)(F)F)c1)=C1Sc2nc3ccc(S(=O)(=O)N4CCCC4)cc3nc2S1", "target or system": "MDA-MB-231", "test": "cell growth or viability, MTT", "setting": "25 µM, 24 h", "endpoint": "viability", "value": "26.5%"}
{"Structure (SMILES)": "COc1cc2c(cc1OS(N)(=O)=O)CCN(Cc1cccc(OC(C)C)c1)C2", "target or system": "MDA-MB-231", "test": "cell growth or viability, WST-1", "setting": "96 h", "endpoint": "GI50", "value": "4.65 µM"}
{"Structure (SMILES)": "COc1ccc(-c2nc3ccc(C)cc3[nH]2)cc1O", "target or system": "Aspergillus niger", "test": "microbial growth", "system": "ATCC16404", "endpoint": "MIC", "value": "512 µg/mL"}
{"Structure (SMILES)": "COc1cc2c(cc1O)CCN(Cc1ccc(OC)c(OC)c1OC)C2", "target or system": "MDA-MB-231", "test": "cell growth or viability, WST-1", "setting": "96 h", "endpoint": "GI50", "value": "> 100 µM"}
{"Structure (SMILES)": "C[C@]12CC[C@H](O)CC1=CC[C@@H]1[C@@H]2CC[C@]2(C)C(n3cnc4ccccc43)=CC[C@@H]12", "target or system": "CWR22Rv1", "test": "cell growth or viability, MTT", "endpoint": "GI50", "value": "3.8 µM"}
{"Structure (SMILES)": "Cc1ccc2nc(-c3ccco3)[nH]c2c1", "target or system": "Aspergillus niger", "test": "microbial growth", "system": "ATCC16404", "endpoint": "MIC", "value": "512 µg/mL"}
{"Structure (SMILES)": "CCCCCCCCCN1CCN(CC(O)(Cn2cncn2)c2ccc(F)cc2F)CC1 (centres unmarked)", "target or system": "Lodderomyces parapsilosis", "test": "microbial growth, broth dilution", "system": "ATCC22019", "setting": "48 h", "endpoint": "MIC", "value": "0.24 µg/mL"}
{"Structure (SMILES)": "COc1cc2c(cc1O)CCN(Cc1cc(OC)c(OC)c(OC)c1)C2", "target or system": "MDA-MB-231", "test": "cell growth or viability, WST-1", "setting": "96 h", "endpoint": "GI50", "value": "0.62 µM"}
{"Structure (SMILES)": "CCOc1cc(-c2nc3ccccc3[nH]2)ccc1O", "target or system": "Aspergillus niger", "test": "microbial growth", "system": "ATCC16404", "endpoint": "MIC", "value": "512 µg/mL"}
{"Structure (SMILES)": "COc1cc2c(cc1O)CCN(Cc1cccc(OC(F)(F)F)c1)C2", "target or system": "MDA-MB-231", "test": "cell growth or viability, WST-1", "setting": "96 h", "endpoint": "GI50", "value": "> 100 µM"}
{"Structure (SMILES)": "O=C1CCCCC1=C1Sc2nc3ccc(S(=O)(=O)N4CCCC4)cc3nc2S1", "target or system": "MDA-MB-231", "test": "cell growth or viability, MTT", "setting": "25 µM, 24 h", "endpoint": "viability", "value": "23.4%"}
{"Structure (SMILES)": "Nc1[nH]c(=O)ncc1F", "target or system": "Lodderomyces parapsilosis", "test": "microbial growth", "endpoint": "MIC90", "value": "0.125 µg/mL"}
{"Structure (SMILES)": "COc1cc2c(cc1O)CCN(Cc1cc(OC)c(OC)cc1OC)C2", "target or system": "MDA-MB-231", "test": "cell growth or viability, WST-1", "setting": "96 h", "endpoint": "GI50", "value": "4.1 µM"}
{"Structure (SMILES)": "Cc1ccc2nc(-c3ccc(N(C)C)cc3)[nH]c2c1", "target or system": "Aspergillus niger", "test": "microbial growth", "system": "ATCC16404", "endpoint": "MIC", "value": "256 µg/mL"}
{"Structure (SMILES)": "CCCCCCCCCCN1CCN(CC(O)(Cn2cncn2)c2ccc(F)cc2F)CC1 (centres unmarked)", "target or system": "Lodderomyces parapsilosis", "test": "microbial growth", "system": "ATCC22019", "endpoint": "MIC", "value": "0.015 µg/mL"}
